Drawing on ChEMBL document CHEMBL1137859, “Synthesis of C8-linked pyrrolo[2,1-c][1,4]benzodiazepine-benzimidazole conjugates with remarkable DNA-binding affinity” (2004), this text covers ΔTm and CC50 for eight compounds.

The test system of test [1] is Calf thymus DNA. The experiment in a line: Thermal denaturation of calf thymus DNA at 0 h, incubation at 37 degree C. It is filed as nucleic-acid assay. To be noted: Bos taurus. The procedure, abridged: (§1)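 CT-DNA (100 μM) with ligand 20 μM (PBD/DNA molar ratio 1:5) in aqueous sodium phosphate buffer (10 mM sodium phosphate + 1 mM EDTA, pH 7.00±0.01). Incubated at 37 °C for 0 h or 18 h, then thermal helix→coil melting followed. ΔTm taken relative to DNA alone (Tm mean of 20 separate determinations). ΔTm values ±0.05–0.1 °C.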

The subject of test [2] is Calf thymus DNA. Nature of the test: Thermal denaturation of calf thymus DNA at 18 h, incubation at 37 degree C. To be noted: Bos taurus. It is filed as nucleic-acid assay. The procedure, abridged: as §1
The next test relates to UACC-62. Nature of the test: In vitro concentration required to produce 50% lethality against human melanoma UACC-62 cell line. The test is classed as functional. The settings on record: read-out: LC50 (the source's name).
The next test relates to MDA-MB-435. Nature of the test: In vitro concentration required to produce 50% lethality against human breast MDA-MB-435 cell line. It is filed as functional. To be noted: read-out: LC50 (the source's name).
For another test, the system named is Malme-3M. Nature of the test: In vitro concentration required to produce 50% lethality against human melanoma MALME-3M cell line. The test is classed as functional. The settings on record: read-out: LC50 (the source's name).
The test system of the next test is SK-MEL-2. Nature of the test: In vitro concentration required to produce 50% lethality against human melanoma SK-MEL-2 cell line. The test is classed as functional. The settings on record: read-out: LC50 (the source's name).
Another test has as its system SK-MEL-5. Nature of the test: In vitro concentration required to produce 50% lethality against human melanoma SK-MEL-5 cell line. The test is classed as functional. The settings on record: read-out: LC50 (the source's name).
The test system of the next test is MDA-MB-231. Nature of the test: In vitro concentration required to produce 50% lethality against human breast MDA-MB-231/ATCC cell line. The settings on record: read-out: LC50 (the source's name). It is filed as functional.
Another test deals with EKVX. The experiment in a line: In vitro concentration required to produce 50% lethality against human non small cell lung EKVX cell line. It is filed as functional. To be noted: read-out: LC50 (the source's name).
The next test has as its system HOP-62. Nature of the test: In vitro concentration required to produce 50% lethality against human non small cell lung HOP-62 cell line. It is filed as functional. The settings on record: read-out: LC50 (the source's name).
In a further test the test system is NCI-H226. The experiment in a line: In vitro concentration required to produce 50% lethality against human non small cell lung NCI-H226 cell line. It is filed as functional. To be noted: read-out: LC50 (the source's name).
The next test has as its system NCI-H522. The experiment in a line: In vitro concentration required to produce 50% lethality against human non small cell lung NCI-H522 cell line. The test is classed as functional. The settings on record: read-out: LC50 (the source's name).
Test [3] in a line: In vitro concentration required to produce 50% lethality against human CNS […] cell line. The test is classed as functional. To be noted: read-out: LC50 (the source's name).
The next test deals with SF-539. The experiment in a line: In vitro concentration required to produce 50% lethality against human CNS SF-539 cell line. The test is classed as functional. To be noted: read-out: LC50 (the source's name).
The test system of a further test is SNB-19. The experiment in a line: In vitro concentration required to produce 50% lethality against human CNS SNB-19 cell line. It is filed as functional. To be noted: read-out: LC50 (the source's name).
For the next test, the system named is KM12. Nature of the test: In vitro concentration required to produce 50% lethality against human colon KM12 cell line. To be noted: read-out: LC50 (the source's name). It is filed as functional.
The test system of the next test is 786-0. Nature of the test: In vitro concentration required to produce 50% lethality against human renal 786-0 cell line. The test is classed as functional. The settings on record: read-out: LC50 (the source's name).
In a further test the test system is A498. Nature of the test: In vitro concentration required to produce 50% lethality against human renal A-498 cell line. The settings on record: read-out: LC50 (the source's name). It is filed as functional.
The next test has as its system TK-10. Nature of the test: In vitro concentration required to produce 50% lethality against human renal TK-10 cell line. It is filed as functional. The settings on record: read-out: LC50 (the source's name).
A further test deals with M14. The experiment in a line: In vitro concentration required to produce 50% lethality against human melanoma M14 cell line. It is filed as functional. The settings on record: read-out: LC50 (the source's name).
The next test concerns SN12C. Nature of the test: In vitro concentration required to produce 50% lethality against human renal SN12C cell line. It is filed as functional. To be noted: read-out: LC50 (the source's name).
In a further test the test system is BT-549. Nature of the test: In vitro concentration required to produce 50% lethality against human breast BT-549 cell line. The settings on record: read-out: LC50 (the source's name). The test is classed as functional.
A further test relates to PC-3. The experiment in a line: In vitro concentration required to produce 50% lethality against human prostate PC-3 cell line. It is filed as functional. To be noted: read-out: LC50 (the source's name).
In the next test the test system is RXF 393. The experiment in a line: In vitro concentration required to produce 50% lethality against human renal RXF 393 cell line. The test is classed as functional. To be noted: read-out: LC50 (the source's name).
In a further test the test system is IGROV-1. The experiment in a line: In vitro concentration required to produce 50% lethality against human ovarian IGROVI cell line. The test is classed as functional. To be noted: read-out: LC50 (the source's name).
The subject of a further test is OVCAR-3. Nature of the test: In vitro concentration required to produce 50% lethality against human ovarian OVCAR-3 cell line. It is filed as functional. To be noted: read-out: LC50 (the source's name).
The next test relates to OVCAR-5. Nature of the test: In vitro concentration required to produce 50% lethality against human ovarian OVCAR-5 cell line. It is filed as functional. The settings on record: read-out: LC50 (the source's name).
Test [4] in a line: In vitro concentration required to produce 50% lethality against human prostate DU-145 cell line. It is filed as functional. The settings on record: read-out: LC50 (the source's name).
For a further test, the system named is T47D. The experiment in a line: In vitro concentration required to produce 50% lethality against human breast T47D cell line. The test is classed as functional. The settings on record: read-out: LC50 (the source's name).
For another test, the system named is OVCAR-8. The experiment in a line: In vitro concentration required to produce 50% lethality against human ovarian OVCAR-8 cell line. It is filed as functional. To be noted: read-out: LC50 (the source's name).

In the case of `COc1cc2c(cc1OCCCOc1ccc(-c3nc4ccccc4[nH]3)cc1)N=C[C@@H]1CCCN1C2=O`, the ΔTm in the test on Calf thymus DNA [1] turned out to be 11 °C; with Calf thymus DNA [2], 11.4 °C.
In the same order, the values of `COc1cc2c(cc1OCCCCCOc1ccc(-c3nc4cc(N5CCN(C)CC5)ccc4[nH]3)cc1)N=C[C@@H]1CCCN1C2=O` are 22.4 °C and 22.6 °C.
As to `COc1cc2c(cc1OCCCOc1ccc(-c3nc4ccc(N5CCN(C)CC5)cc4[nH]3)cc1)N=C[C@@H]1CCCN1C2=O`, the results for the ΔTm in the test on Calf thymus DNA [1] and with Calf thymus DNA [2] were 16.6 °C and 22.5 °C, respectively. Moreover, the CC50 came out at 0.01 µM in the test with UACC-62; 0.01 µM with MDA-MB-435; 34.4 µM in the test on Malme-3M; 0.01 µM with SK-MEL-2; 0.01 µM with SK-MEL-5; 13.5 µM with MDA-MB-231. The CC50 was found to be 25.2 µM with EKVX; 17.4 µM in the test on HOP-62; 23.5 µM in the test on NCI-H226; 0.01 µM with NCI-H522; 27.8 µM in test [3]; 0.01 µM in the test with SF-539. In addition, the CC50 with SNB-19 came to 47.5 µM; with KM12, 45.2 µM; in the test with 786-0 it was 31.2 µM; with A498, 0.01 µM; with TK-10 it was 39.7 µM; with M14, 0.01 µM. For the same compound, the CC50 with SN12C was found to be 18.7 µM; in the test with BT-549, 12.6 µM; with PC-3, 16.4 µM; in the test on RXF 393, 0.01 µM; in the test with IGROV-1 it was 45.3 µM; in the test with OVCAR-3, 34.6 µM. In addition, the CC50 is 33.9 µM with OVCAR-5, 33.7 µM in test [4], 42.1 µM in the test on T47D and 21 µM in the test with OVCAR-8.
Consider `COc1cc2c(cc1OCCCCOc1ccc(-c3nc4cc(N5CCN(C)CC5)ccc4[nH]3)cc1)N=C[C@@H]1CCCN1C2=O`, for which the shift in melting temperature (ΔTm) with Calf thymus DNA [1] and in the test with Calf thymus DNA [2] was 15.5 °C in each case.
For the compound `COc1cc2c(cc1O)N=C[C@H]1CCCN1C2=O`, in the test with Calf thymus DNA [1], the ΔTm was 0.3 °C.
`COc1cc2c(cc1OCCCCOc1ccc(-c3nc4ccccc4[nH]3)cc1)N=C[C@@H]1CCCN1C2=O`: the ΔTm was 3.8 °C in the test on Calf thymus DNA [1] and 4 °C with Calf thymus DNA [2].
In the same order, the values of `CN1CCN(c2ccc3[nH]c(-c4ccc(O)cc4)nc3c2)CC1` are 2.9 °C and 2.9 °C.
Turning to `COc1cc2c(cc1OCCCCCOc1ccc(-c3nc4ccccc4[nH]3)cc1)N=C[C@@H]1CCCN1C2=O`, the ΔTm worked out at 10.3 °C with Calf thymus DNA [1] and 11 °C with Calf thymus DNA [2].

The ΔTm is the shift of the melting midpoint relative to a reference.
